# Measured values reported in ChEMBL document CHEMBL4364291, “Benzylideneacetone Derivatives Inhibit Osteoclastogenesis and Activate Osteoblastogenesis Independently Based on Specific Structure-Activity Relationship” (J Med Chem, 2019).
# Activity calls are given as the source filed them. The calls are words filed in the database; no cut-off is given here.
# Assays:
# BMDM [1] = experiment: Inhibition of RANKL-induced osteoclastogenesis in C57BL/6 mouse bone marrow macrophages assessed as effect on NFkappaB expression at 10 uM measured over 5 days by Western blot analysis; type: functional, cell-based
# In short: (§1)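 C57BL/6 BMM were grown with M-CSF plus RANKL over the course of osteoclastogenesis, treated at 0.5 or 10 μM. NF-κB and NFATc1 were followed by Western blot. The negative control was M-CSF only.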
# [2] = Inhibition of M-CSF/RANKL-induced osteoclast differentiation in C57BL/6 mouse bone marrow macrophage assessed as reduction in multinucleated TRAP+ cells at 10 uM incubated for 6 days with fresh media replacement on day 3 and measured on day 6 by TRAP staining-based microscopic analysis relative to control; type: functional; settings: C57BL/6, BMDM
# In short: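 BMM came from femur and tibia marrow of 5–8-week-old male C57BL/6 mice and were purified over lymphocyte separation medium. Cells, 1 × 10^5 per well, were grown in α-MEM/10% FBS with M-CSF (60 ng/mL) and RANKL (150 ng/mL) for 6 d, medium changed day 3. Compound range was 0.01−100 μM. TRAP+ multinucleated cells were counted on day 6.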
# BMDM [3] = experiment: Inhibition of M-CSF/RANKL-induced osteoclast differentiation in C57BL/6 mouse bone marrow macrophages co-cultured with mouse MC3T3-E1 cells assessed as reduction in multinucleated TRAP+ cells at 10 uM measured on day 6 by TRAP staining-based inverted microscopic analysis; type: functional, cell-based
# In short: (§2)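 C57BL/6 BMM were cocultured with MC3T3-E1 preosteoblasts in osteoclast and osteoblast differentiation factors. The negative control had M-CSF only. Compound was added at a final 10 μM. TRAP staining and inverted-microscope inspection were done on day 6.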
# BMDM [4] = experiment: Inhibition of M-CSF/RANKL-induced osteoclast differentiation in C57BL/6 mouse bone marrow macrophages co-cultured with mouse MC3T3-E1 cells assessed as reduction in multinucleated TRAP+ cells measured on day 6 by TRAP staining-based inverted microscopic analysis; type: functional, cell-based; in short: as §2
# MC3T3-E1 [5] = experiment: Induction of osteoblast differentiation in mouse MC3T3-E1 cells assessed as increase in osteocalcin expression at 50 uM after 14 days by Western blot analysis relative to control; type: functional
# In short: (§3)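 MC3T3-E1 cells were differentiated with osteoblast differentiation factors, with or without 50 μM compound, for 21 d. The negative control lacked differentiation factors. Osteocalcin in culture medium was measured by Western blot at 7, 14 and 21 d. Values are mean ± SD of three independent experiments.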
# MC3T3-E1 [6] = experiment: Induction of osteoblast differentiation in mouse MC3T3-E1 cells assessed as increase in osteocalcin expression at 50 uM after 21 days by Western blot analysis relative to control; type: functional; in short: as §3
# MC3T3-E1 [7] = experiment: Induction of osteoblast differentiation in ascorbic acid/beta-glycerophosphate-induced mouse MC3T3-E1 cells co-cultured with C57BL/6 mouse bone marrow macrophages assessed as increase in osteocalcin expression at 10 uM measured on day 7 by Western blot analysis; type: functional, cell-based
# In short: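 MC3T3-E1 and C57BL/6 BMM cocultures were given osteoblast plus osteoclast differentiation factors, with or without 10 μM compound, for 21 d. The negative control had M-CSF only. Osteocalcin in culture medium was quantified by Western blot at 7, 14 and 21 d.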
# BMDM [8] = experiment: Inhibition of RANKL-induced osteoclastogenesis in C57BL/6 mouse bone marrow macrophages assessed as effect on NFATc1 expression at 10 uM measured over 5 days by Western blot analysis; type: functional, cell-based; in short: as §1
# BMDM [9] = experiment: Suppression of NFATc1 expression in M-CSF induced C57BL/6 mouse bone marrow macrophages at 10 uM measured over 5 days by Western blot analysis; type: functional, cell-based
# In short: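 C57BL/6 BMM were kept proliferating with M-CSF in the absence of RANKL and treated with compound (0.5 or 10 μM). NFATc1 expression was followed over the culture period by Western blot.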
# MC3T3-E1 [10] = experiment: Induction of osteoblast differentiation in mouse ascorbic acid/beta-glycerophosphate-induced MC3T3-E1 cells assessed as increase in RUNX2 expression at 50 uM after 21 days by Western blot analysis relative to control; type: functional
# In short: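 MC3T3-E1 cells were induced with osteoblast differentiation factors, with or without 50 μM compound, for 21 d. Cells were harvested at 7, 14 and 21 d and RUNX2 was quantified by Western blot against untreated differentiated cells. The negative control lacked differentiation factors. Values are mean ± SD of three independent experiments.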
# [11] = Cytotoxicity against human ASC cells after 24 hrs by MTT assay; type: cell-based; settings: read-out: LD50
# In short: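 Human adipose-derived mesenchymal stem cells were grown in CB-ADMSC-GM medium at 37 °C under 5% CO2. Cell growth and survival were measured by MTT assay and reported as LD50.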
# AGS = experiment: Antiproliferative activity against human AGS cells after 24 hrs by MTT assay; type: functional; settings: read-out: LD50 (the source's name)
# BMDM [12] = experiment: Inhibition of RANKL-induced osteoclastogenesis in C57BL/6 mouse bone marrow macrophages assessed as reduction in NFATc1 expression at 0.5 uM measured over 5 days by Western blot analysis; type: functional, cell-based; in short: as §1
# Mus musculus [13] = experiment: Antiosteoporotic activity in ddY mouse model of OVX-induced osteoporosis assessed as increase in femur bone mineral density at 1 mg/kg, po administered once daily via gavage for 4 weeks by microcomputed tomographic analysis; type: functional, organism-based
# In short: (§4)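 Female ddY mice were ovariectomized. Oral gavage began 1 week after surgery and ran once daily for 28 d. Vehicle was 300 μL PBS containing 0.5% (v/v) DMSO, also given to sham and OVX controls. Mice were then euthanized and femur and tibia fixed for CT imaging. Values are mean ± SD of four mice.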
# Mus musculus [14] = experiment: Antiosteoporotic activity in ddY mouse model of OVX-induced osteoporosis assessed as increase in ratio of bone volume/trabecular volume in femur bone at 1 mg/kg, po administered once daily via gavage for 4 weeks by microcomputed tomographic analysis; type: functional, organism-based; in short: as §4
# Mus musculus [15] = experiment: Antiosteoporotic activity in ddY mouse model of OVX-induced osteoporosis assessed as reduction in trabecular separation in femur bone at 1 mg/kg, po administered once daily via gavage for 4 weeks by microcomputed tomographic analysis; type: functional, organism-based; in short: as §4
# Mus musculus [16] = experiment: Antiosteoporotic activity in ddY mouse model of OVX-induced osteoporosis assessed as increase in trabecular thickness in femur bone at 1 mg/kg, po administered once daily via gavage for 4 weeks by microcomputed tomographic analysis; type: functional, organism-based; in short: as §4
# T-24 = experiment: Antiproliferative activity against human T24 cells after 24 hrs by MTT assay; type: functional; settings: T-24, 24 h, read-out: LD50 (the source's name)
# [17] = Toxicity in ddY mouse model of OVX-induced osteoporosis assessed as increase in body weight at 1 mg/kg, po administered once daily via gavage for 4 weeks measured 5 weeks post OVX-challenge; type: organism-based; settings: in vivo, 840 h
# In short: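 Dosing of ddY mice began one week after ovariectomy: compound in 300 μL of 0.5% (v/v) DMSO-containing PBS by gavage once daily for 28 d. OVX and sham controls received vehicle. Body weight was compared with sham control 5 weeks after OVX.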
Structure (SMILES),inhibition (BMDM [1]),inhibition at 10 µM [2] [%],inhibition (BMDM [3]),inhibition (BMDM [4]),fold change (FC) (MC3T3-E1 [5]),fold change (FC) (MC3T3-E1 [6]),Activity (MC3T3-E1 [7]),inhibition (BMDM [8]),Activity (BMDM [9]),fold change (FC) (MC3T3-E1 [10]),CC50 at 24 h [11] [µM],CC50 (AGS) [µM],inhibition (BMDM [12]),Activity (Mus musculus [13]),Activity (Mus musculus [14]),Activity (Mus musculus [15]),Activity (Mus musculus [16]),CC50 (T-24) [µM],Activity [17]
CC(=O)/C=C/c1ccc(O)c(O)c1,inactive,100,Active,Dose-dependent effect,4.1,2,Active,inactive,Active,3.2,2800,60,–,–,–,–,–,–,–
COc1ccc(/C=C/C(C)=O)cc1O,–,–,–,–,–,–,–,–,–,–,–,–,Active,Active,Active,Active,Active,180,Toxic
